Measurements published in ChEMBL document CHEMBL2046281, “Pre-steady state kinetic analysis of cyclobutyl derivatives of 2'-deoxyadenosine 5'-triphosphate as inhibitors of HIV-1 reverse transcriptase” (Bioorg Med Chem Lett, 2012).

Experiments:
[1] = molecular target: Human immunodeficiency virus type 1 reverse transcriptase (Human immunodeficiency virus 1) (UniProt Q72547); experiment: Binding affinity to wild type HIV1 reverse transcriptase assessed as compound incorporation in presence of 50 nM primer template and 10 mM MgCl2 by pre-steady state kinetics study
Outline: (§1)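 Pre-steady-state single-nucleotide incorporation by HIV-1 RT (wild type or K65R), 250 nM active-site enzyme, elongating a radiolabeled DNA/DNA primer-template (50 nM) that carries the primer binding site and its complementary sequence. Reactions contained 10 mM MgCl2 and varied nucleotide concentrations. kpol and Kd were derived, and incorporation efficiency was reported in s-1 µM-1.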

[2] = molecular target: Human immunodeficiency virus type 1 reverse transcriptase (Human immunodeficiency virus 1) (UniProt Q72547); experiment: Discrimination index, ratio of incorporation efficiency of dATP to incorporation efficiency of compound for wild type HIV1 reverse transcriptase
[3] = molecular target: Human immunodeficiency virus type 1 reverse transcriptase (Human immunodeficiency virus 1, UniProt Q72547); experiment: Binding affinity to wild type HIV1 reverse transcriptase by pre-steady state kinetics study
Outline: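 Pre-steady-state single-nucleotide incorporation by wild-type HIV-1 RT (250 nM active sites) into a radiolabeled DNA/DNA primer-template (50 nM) carrying the primer binding site and its complementary sequence. Reactions contained 10 mM MgCl2 and varied nucleotide concentrations. kpol and Kd were taken from the primer elongation data.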

[4] = molecular target: Human immunodeficiency virus type 1 reverse transcriptase (Human immunodeficiency virus 1) (UniProt Q72547); experiment: Inhibition of wild type HIV1 reverse transcriptase assessed as compound incorporation efficiency in presence of 50 nM primer template and 10 mM MgCl2 by pre-steady state kinetics study; outline: as §1
[5] = tested on: Human immunodeficiency virus type 1 reverse transcriptase (Human immunodeficiency virus 1), Q72547 [K65R]; experiment: Binding affinity to HIV1 reverse transcriptase K65R mutant assessed as compound incorporation in presence of 50 nM primer template and 10 mM MgCl2 by pre-steady state kinetics study; outline: as §1
[6] = tested on: Human immunodeficiency virus type 1 reverse transcriptase (Human immunodeficiency virus 1), Q72547 [K65R]; experiment: Inhibition of HIV1 reverse transcriptase K65R mutant assessed as compound incorporation efficiency in presence of 50 nM primer template and 10 mM MgCl2 by pre-steady state kinetics study; outline: as §1
[7] = molecular target: Human immunodeficiency virus type 1 reverse transcriptase (Human immunodeficiency virus 1, UniProt Q72547, K65R); experiment: Binding affinity to HIV1 reverse transcriptase K65R mutant by pre-steady state kinetics study; outline: as §1
[8] = tested on: Human immunodeficiency virus type 1 reverse transcriptase (Human immunodeficiency virus 1), Q72547 [K65R]; experiment: Discrimination index, ratio of incorporation efficiency of dATP to incorporation efficiency of compound for wild type HIV1 reverse transcriptase K65R mutant

| Ratio [2] | SMILES | K [1] | Kd [3] | Activity [4] | K [5] | Activity [6] | Kd [7] | Ratio [8] |
| --- | --- | --- | --- | --- | --- | --- | --- | --- |
| 519 | Nc1ncnc2c1ncn2[C@@H]1C[C@H](COP(=O)(O)OP(=O)(O)OP(=O)(O)O)[C@H]1F | 0.13 s⁻¹ | 25.5 µM | 0.0052 s⁻¹ µM⁻¹ |  |  |  |  |
| 386 | NC1=Nc2ncnc3c2c(cn3[C@H]2C[C@@H](COP(=O)(O)OP(=O)(O)OP(=O)(O)O)C2)C=C1 | 0.16 s⁻¹ | 22.4 µM | 0.007 s⁻¹ µM⁻¹ |  |  |  |  |
| 245 | Nc1ncnc2c1ncn2[C@H]1C[C@@H](COP(=O)(O)OP(=O)(O)OP(=O)(O)O)C1 | 0.23 s⁻¹ | 20.4 µM | 0.011 s⁻¹ µM⁻¹ |  |  |  |  |

Further lines, the compound ahead of its results:

| SMILES | Ratio [2] | K [1] | Kd [3] | Activity [4] | K [5] | Activity [6] | Kd [7] | Ratio [8] |
| --- | --- | --- | --- | --- | --- | --- | --- | --- |
| Nc1ncnc2c1ncn2[C@H]1C[C@H](O)[C@@H](COP(=O)(O)OP(=O)(O)OP(=O)(O)O)O1 |  | 12.3 s⁻¹ | 4.6 µM | 2.7 s⁻¹ µM⁻¹ | 4 s⁻¹ | 0.61 s⁻¹ µM⁻¹ | 6.6 µM |  |
| C[C@H](Cn1cnc2c(N)ncnc21)OCP(=O)(O)OP(=O)(O)OP(=O)(O)O | 56 | 0.79 s⁻¹ | 16.5 µM | 0.048 s⁻¹ µM⁻¹ | 0.15 s⁻¹ | 0.005 s⁻¹ µM⁻¹ | 29.1 µM | 122 |
| Nc1ncnc2c1ncn2[C@H]1C[C@@H](OCP(=O)(O)OP(=O)(O)OP(=O)(O)O)C1 | 13 | 1.3 s⁻¹ | 6.5 µM | 0.21 s⁻¹ µM⁻¹ | 0.07 s⁻¹ | 0.015 s⁻¹ µM⁻¹ | 4.7 µM | 41 |
